According to ChEMBL document CHEMBL4270568, “Identification, structural modification, and dichotomous effects on human immunodeficiency virus type 1 (HIV-1) replication of ingenane esters from Euphorbia kansui” (Eur J Med Chem, 2018):
pEC50: −log10 of the molar value.

Tested on: not listed separately
Experiment: Selectivity index, ratio of CC50 for human MT4 cells to EC50 for Human immunodeficiency virus 1 NL4-3 infected in human MT4 cells
Assay type: toxicity, cell-based
Conditions: read-out: Ratio CC50/EC50
How it was run: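 SI = CC50/EC50. CC50 is from a 3-day CytoTox-Glo assay on MT4 cells. EC50 is from MT4 cells infected with 50 TCID50/well NL4-3 Nanoluc-sec and given graded compound, with supernatant luciferase read on day 3 as 50% reduction.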
In the case of `COc1ccc(C(=O)O[C@H]2C(C)=C[C@]34C(=O)[C@@H](C=C(C)[C@@H](O)[C@]23O)[C@H]2[C@@H](C[C@H]4C)C2(C)C)cc1`, the selectivity ratio was > 64.
For `C/C=C(\C)C(=O)O[C@H]1C(C)=C[C@]23C(=O)[C@@H](C=C(C)[C@@H](O)[C@]12O)[C@H]1[C@@H](C[C@H]3C)C1(C)C`, the selectivity ratio was > 46.
In the case of `CC1=C[C@@H]2C(=O)[C@]3(C=C(C)[C@H](OC(=O)/C=C/c4ccccc4)[C@@]3(O)[C@@H]1O)[C@H](C)C[C@@H]1[C@H]2C1(C)C`, the selectivity ratio was > 45.
With `CC1=C[C@@H]2C(=O)[C@]3(C=C(C)[C@H](O)[C@@]3(O)[C@@H]1O)[C@H](C)C[C@@H]1[C@H]2C1(C)C` the selectivity ratio was > 10.
With `C/C=C/C(=O)O[C@H]1C(C)=C[C@]23C(=O)[C@@H](C=C(C)[C@@H](O)[C@]12O)[C@H]1[C@@H](C[C@H]3C)C1(C)C` the selectivity ratio was > 17.
With `C/C=C/C(=O)O[C@@H]1C(C)=C[C@@H]2C(=O)[C@]3(C=C(C)[C@H](O)[C@@]13O)[C@H](C)C[C@@H]1[C@H]2C1(C)C` the selectivity ratio was > 16.
In the case of `CCCCCCCC(=O)O[C@H]1C(C)=C[C@]23C(=O)[C@@H](C=C(C)[C@@H](O)[C@]12O)[C@H]1[C@@H](C[C@H]3C)C1(C)C`, the selectivity ratio was > 59.9.
With `CC1=C[C@]23C(=O)[C@@H](C=C(CO)[C@@H](O)[C@]2(O)[C@H]1O)[C@H]1[C@@H](C[C@H]3C)C1(C)C` [INGENOL] the selectivity ratio was > 10.
With `CC(=O)OCC1=C[C@@H]2C(=O)[C@]3(C=C(C)[C@H](O)[C@@]3(O)[C@@H]1O)[C@H](C)C[C@@H]1[C@H]2C1(C)C` the selectivity ratio was > 10.
For `CC1=C[C@@H]2C(=O)[C@]3(C=C(C)[C@H](O)[C@@]3(O)[C@@H]1OC(=O)c1ccc3ccccc3c1)[C@H](C)C[C@@H]1[C@H]2C1(C)C`, the selectivity ratio was > 179.
For `C/C=C(/C)C(=O)O[C@H]1C(C)=C[C@]23C(=O)[C@@H](C=C(C)[C@@H](O)[C@]12O)[C@H]1[C@@H](C[C@H]3C)C1(C)C`, the selectivity ratio was > 22.8.

Tested on: Human immunodeficiency virus 1
Experiment: Antiviral activity against Human immunodeficiency virus 1 NL4-3 infected in human MT4 cells measured on day 3 post infection by Nano-Glo luciferase reporter gene assay
Assay type: functional, organism-based
Conditions: Human immunodeficiency virus 1, NL4-3, MT4, 72 h
How it was run: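 HIV-1 NL4-3 Nanoluc-sec reporter virus at 50 TCID50/well infects MT4 cells (1 × 10⁵ cells/mL) in the presence of graded compound concentrations. On day 3 post-infection, supernatant is assayed for secreted NanoLuc luciferase.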
For `COc1ccc(C(=O)O[C@H]2C(C)=C[C@]34C(=O)[C@@H](C=C(C)[C@@H](O)[C@]23O)[C@H]2[C@@H](C[C@H]4C)C2(C)C)cc1`, the pEC50 was 6.87.
In the case of `C/C=C(\C)C(=O)O[C@H]1C(C)=C[C@]23C(=O)[C@@H](C=C(C)[C@@H](O)[C@]12O)[C@H]1[C@@H](C[C@H]3C)C1(C)C`, the pEC50 was 6.68.
Work on `CC1=C[C@@H]2C(=O)[C@]3(C=C(C)[C@H](OC(=O)/C=C/c4ccccc4)[C@@]3(O)[C@@H]1O)[C@H](C)C[C@@H]1[C@H]2C1(C)C` yielded a pEC50 of 6.73.
In the case of `CC1=C[C@@H]2C(=O)[C@]3(C=C(C)[C@H](O)[C@@]3(O)[C@@H]1O)[C@H](C)C[C@@H]1[C@H]2C1(C)C`, the pEC50 was < 4.92.
`C/C=C/C(=O)O[C@H]1C(C)=C[C@]23C(=O)[C@@H](C=C(C)[C@@H](O)[C@]12O)[C@H]1[C@@H](C[C@H]3C)C1(C)C` gave a pEC50 of 6.22.
Molecule `C/C=C/C(=O)O[C@@H]1C(C)=C[C@@H]2C(=O)[C@]3(C=C(C)[C@H](O)[C@@]13O)[C@H](C)C[C@@H]1[C@H]2C1(C)C` has a pEC50 of 6.20.
Molecule `CCCCCCCC(=O)O[C@H]1C(C)=C[C@]23C(=O)[C@@H](C=C(C)[C@@H](O)[C@]12O)[C@H]1[C@@H](C[C@H]3C)C1(C)C` has a pEC50 of 6.84.
In the case of `CC1=C[C@]23C(=O)[C@@H](C=C(CO)[C@@H](O)[C@]2(O)[C@H]1O)[C@H]1[C@@H](C[C@H]3C)C1(C)C` [INGENOL], the pEC50 was < 4.94.
`CC(=O)OCC1=C[C@@H]2C(=O)[C@]3(C=C(C)[C@H](O)[C@@]3(O)[C@@H]1O)[C@H](C)C[C@@H]1[C@H]2C1(C)C` gave a pEC50 of 5.97.
Molecule `CC1=C[C@@H]2C(=O)[C@]3(C=C(C)[C@H](O)[C@@]3(O)[C@@H]1OC(=O)c1ccc3ccccc3c1)[C@H](C)C[C@@H]1[C@H]2C1(C)C` has a pEC50 of 7.81.
Work on `C/C=C(/C)C(=O)O[C@H]1C(C)=C[C@]23C(=O)[C@@H](C=C(C)[C@@H](O)[C@]12O)[C@H]1[C@@H](C[C@H]3C)C1(C)C` yielded a pEC50 of 6.37.

Tested on: MT4
Experiment: Cytotoxicity against human MT4 cells after 3 days by CytoTox-Glo assay
Assay type: cell-based
Conditions: mt4, 72 h
How it was run: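 MT4 cells cultured for 3 days with various compound concentrations. Cytotoxicity is read by CytoTox-Glo following the manufacturer's protocol. CC50 = concentration causing 50% reduction of cell viability.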
With `COc1ccc(C(=O)O[C@H]2C(C)=C[C@]34C(=O)[C@@H](C=C(C)[C@@H](O)[C@]23O)[C@H]2[C@@H](C[C@H]4C)C2(C)C)cc1` the CC50 was > 8600 nM.
With `CC1=C[C@@H]2C(=O)[C@]3(C=C(C)[C@H](OC(=O)/C=C/c4ccccc4)[C@@]3(O)[C@@H]1O)[C@H](C)C[C@@H]1[C@H]2C1(C)C` the CC50 was > 8700 nM.
With `CC1=C[C@@H]2C(=O)[C@]3(C=C(C)[C@H](O)[C@@]3(O)[C@@H]1O)[C@H](C)C[C@@H]1[C@H]2C1(C)C` the CC50 was > 12000 nM.
For `C/C=C/C(=O)O[C@H]1C(C)=C[C@]23C(=O)[C@@H](C=C(C)[C@@H](O)[C@]12O)[C@H]1[C@@H](C[C@H]3C)C1(C)C`, the CC50 was > 10000 nM.
With `C/C=C/C(=O)O[C@@H]1C(C)=C[C@@H]2C(=O)[C@]3(C=C(C)[C@H](O)[C@@]13O)[C@H](C)C[C@@H]1[C@H]2C1(C)C` the CC50 was > 10000 nM.
For `CCCCCCCC(=O)O[C@H]1C(C)=C[C@]23C(=O)[C@@H](C=C(C)[C@@H](O)[C@]12O)[C@H]1[C@@H](C[C@H]3C)C1(C)C`, the CC50 was > 8700 nM.
For `CC1=C[C@]23C(=O)[C@@H](C=C(CO)[C@@H](O)[C@]2(O)[C@H]1O)[C@H]1[C@@H](C[C@H]3C)C1(C)C` [INGENOL], the CC50 was > 11500 nM.
For `CC(=O)OCC1=C[C@@H]2C(=O)[C@]3(C=C(C)[C@H](O)[C@@]3(O)[C@@H]1O)[C@H](C)C[C@@H]1[C@H]2C1(C)C`, the CC50 was > 10300 nM.
With `CC1=C[C@@H]2C(=O)[C@]3(C=C(C)[C@H](O)[C@@]3(O)[C@@H]1OC(=O)c1ccc3ccccc3c1)[C@H](C)C[C@@H]1[C@H]2C1(C)C` the CC50 was > 8200 nM.
For `C/C=C(/C)C(=O)O[C@H]1C(C)=C[C@]23C(=O)[C@@H](C=C(C)[C@@H](O)[C@]12O)[C@H]1[C@@H](C[C@H]3C)C1(C)C`, the CC50 was > 9700 nM.
